This sample holds only a part of the variants without activity.
B1: tRNA (parent)
chain: GUUCCGUUGGCGUAAUGGUAACGCGUCUCCCUCCUAAGGAGAAGACUGCGGGUUCGAGUCCCGUACGGAACG

Variants of: B1
Experiment: yeast fitness relative to wild type (ratio to wild type); higher = fitter; tRNA-Arg(CCU), competitive growth, 37 C, YPD
Method in brief: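 Changes in genotype frequencies gave Darwinian fitness relative to wild type. Frequencies were read by 100-nucleotide paired-end sequencing of gene amplicons before and after pooled Saccharomyces cerevisiae strains, carrying tRNA-Arg(CCU) gene variants at the native locus, were competed in YPD at 37°C for 24 hours in six replicates. A genotype was kept only with ≥ 100 starting reads, and estimates < 0.5 were set to 0.5.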

Variant | yeast fitness
G48A C49G | 1.05
A43U U59C | 1.02
C31G C46G G50A | 0.552
U13A C22G G25C C27U C30G C55A | ≤ 0.5
C4U G17A U19G A21G A43G | 0.554
U26A C31U A57G | 0.742
C34G A37C C62U C66A | ≤ 0.5
C61A G67C | 0.664
U2G C24G C29G C31G U64C | ≤ 0.5
A14C U28A C61G A69G | ≤ 0.5
A20C G48C A70C | 0.649
C5G U28C U35A | 0.545
C49U G50C | 0.815
C24G A57C C61U | ≤ 0.5
G10C C49G U53G | 0.551
G18A A21C C30U | ≤ 0.5
G39A G58C A69U | 0.773
U7C C24G | 0.645
C29G U32G | ≤ 0.5
C4A G17C G23C A45C U54C | ≤ 0.5
U19C C27U C33U A40C C55A A65G | ≤ 0.5
C5G U7A C11U A36C G38A G44C | 0.589
C46U C60G C62G | ≤ 0.5
G9A U16C A20C C61U | ≤ 0.5

Variant | yeast fitness
U3A U19A C24U | 0.74
C4G C27U G58C | 0.71
C11G C31G A36U | ≤ 0.5
A15U G25C C34A | 0.941
C4A A70U | 0.879
G38A G56A | 1.02
G18A A21C G23U U32A A42U G48C U64A | 0.529
C30A C31U | 1
G6C C34G | 0.717
U53A U59A | 0.664
C5U G10C C30G C34U A42C | ≤ 0.5
C31U U47G A65U | ≤ 0.5
A14C C22U C34A | ≤ 0.5
C29U C30A C61G | ≤ 0.5
C5A U7C C30A C31U | ≤ 0.5
C22G C31U C49U C61A | ≤ 0.5
G9C C24U U26G C62G A70U | ≤ 0.5
A20G C22U G51C | ≤ 0.5
G10A A40U G52C C62A A65C A70U | 0.655
A15C U54G | 0.537
C5G A14U A43U U54C | 0.666
U7C C62U | 0.802
C4U U7A A37C | ≤ 0.5
A42U C60U A70G | 0.703

Variant | yeast fitness
A57C A65C A70C | 0.571
C11A G52C G67A | ≤ 0.5
A15G C29A C34G | ≤ 0.5
U16A C24A A43G | ≤ 0.5
U19G A43U G51U A65G G68A | ≤ 0.5
U26C G48C G52C A57C G58A | ≤ 0.5
C5G C11G A15U U54C C61G A70C | ≤ 0.5
C49U A69U | 1.01
C31U C34A | 0.863
U26A G52A | 0.666
C33G A37G C49U C60U | 0.551
C22G C49U C62G | 0.558
U2C C5A A40G | 0.563
U19C C24A U47C | ≤ 0.5
U19A G38C G56C | ≤ 0.5
C5G A65C | 0.775
C4A U7A U8G A45C A65G C66G | ≤ 0.5
G10A C60G C61G | 0.528
A21U G67U | 0.742
C5U C11A A21G G23C | ≤ 0.5
U3C U7G A14C C31A | 0.788
C22U A40U A43U C46U C55U A65U | ≤ 0.5
U8G U54G G56C | ≤ 0.5
A42G U47G G50C | 0.608

Variant | yeast fitness
A45U U54C | 0.886
C5G U32A G56A | 0.634
G12C C27A G38A | 0.584
C5U C31U C61G | 0.549
U3C C4A U16C G17A | ≤ 0.5
C30G C46A U47G C49A G52A G58C U64G A65G | 0.528
U2A G50C G56A A57G | ≤ 0.5
G17A G25C A40U | 0.574
G12C A43U U59A A69G | ≤ 0.5
C22G A36C U47A | 0.552
U3A A21G G23C A65C | ≤ 0.5
A20G C24G C66U | 0.527
C22G C27U U35C G39C A42C G48A | ≤ 0.5
G12A C24G U47A C49G A69C | ≤ 0.5
A15G A45U | 0.987
A14C U16G C29U U54C | ≤ 0.5
A36U A43C C49A C55G | ≤ 0.5
U26A A43U | 0.937
C11A C46U G48A C55U U59A | ≤ 0.5
G18C G25C U47C | ≤ 0.5
C24U C49A G67C | 0.527
C5G C55G | 0.685
U7G C30U G38A G50A | 0.589
G17C U54A G56C | ≤ 0.5

Variant | yeast fitness
A15G G17A C30A C61A | ≤ 0.5
C4G G12A C24U A70C | ≤ 0.5
U8C C31G G51A G68C | ≤ 0.5
G25C G48A C60G | ≤ 0.5
C4U G17A A57U | ≤ 0.5
C4A C24U U47G | ≤ 0.5
C31G A37C C60U | ≤ 0.5
U2A C24G U28C A40U | ≤ 0.5
A37U A57C U64G | ≤ 0.5
U2C G17C G23C G25C U35A A42U C66U | ≤ 0.5
G18C G67A A69C | ≤ 0.5
U13A G25C A45G | 0.535
U16A G18A G56A G67C | ≤ 0.5
C24G C34G U47A C49A A65G | ≤ 0.5
C31U G41U G63A | 0.721
G52A G68A | 0.678
U3A G6C C55G | ≤ 0.5
U26A C30U C31U A37C G48A | ≤ 0.5
C30A C61U | 0.767
A14C C46G C62U C66U | ≤ 0.5
C4U U35A | 0.659
U7A C33A G50A C61G | ≤ 0.5
G12C U59A A69C | ≤ 0.5
C5A C33U G67A | 0.593

Variant | yeast fitness
C4A G6A A40G U53G C62G C66U | 0.6
G17A G23A C66A | 0.776
A14C U35C A69U | ≤ 0.5
A15U G25A | 1
C5U G9C C34U C60G | ≤ 0.5
C30A G48C C61U | 0.631
G12C U19C | 0.66
U2C C5U C11G C34U A36G C55G A57U G67A | ≤ 0.5
C4G C5A C27A C61A | ≤ 0.5
C5U G50C U54C | ≤ 0.5
A14U G38C C46A | 0.551
G17A | 0.835
U7G A36C | 0.614
C5A C29A C34G G68C | ≤ 0.5
C27A A45U G52A | ≤ 0.5
G6A G50A C60A G68U | ≤ 0.5
U7A A69C | 0.794
U28A C30G A36C | ≤ 0.5
G9A G10A C55A A65U G67C | 0.506
U8A C24A U28C C61U U64A A69G | ≤ 0.5
U7A G25U U32A G41A C61U | 0.589
C31U A42G | 0.73
U7A C34A G44A C46U A70C | ≤ 0.5
G56A A65U | 0.978

Variant | yeast fitness
U2G C27U A45C | 0.657
C4A A14U C34G A65U | ≤ 0.5
A20U U26C U47C | 0.534
C24A G48A U53G G63C | ≤ 0.5
C4A U16A A37G A69U | ≤ 0.5
C5G A14G A15G C30U A45G U64A | ≤ 0.5
G6A A20G C30G U35A G50A A65C | 0.517
U13C A65G A70C | 0.744
G18C G23A G25C A37G A43C C55G C62G | ≤ 0.5
C24G C49G G68U | ≤ 0.5
G48A C60G A65U | ≤ 0.5
C11A U53A G67A | ≤ 0.5
U8A C66A | 0.568
C4A U7A U8A C60A | ≤ 0.5
U7G A14U U19A C22U C61A | ≤ 0.5
A14U G17C A70G | ≤ 0.5
U47C G58U A65U | 0.511
C4G A14G C30G G63C | ≤ 0.5
A15U C27U U28G C33U | ≤ 0.5
G6C U47C C61U | 0.533
C46G U54G | 0.527
C5U U19C C24A U28A C46G C62U A70U | ≤ 0.5
U7A U32A | 0.588

— the RNAGym collection of RNA variant scans (doi:10.1126/science.aae0568)
